Screening data (PubChem BioAssay)
This excerpt belongs to a sample that is enriched for hits.
CTSL1 counter: Fasciola hepatica cathepsin L1 inhibitors, primary screen, counter-screen for PFM18AAP inhibitor project, biochemical, QFRET, fluorogenic peptide substrate. recombinant F. hepatica cathepsin L1, Z-Leu-Arg-MCA fluorescence. inhibition, % at 5.96 µM. actives 0.49% (n = 300,000);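 active = inhibition above the mean of all tested compounds plus 3 SD, set per screening campaign, cut at about 17% in these data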
UCH37 inh: inhibitors of human UCH37 deubiquitinase, primary screen, biochemical, Ub-AMC cleavage, fluorescence; Ubiquitin carboxyl-terminal hydrolase isozyme L5 (Homo sapiens), Q9Y5K5; purified proteasome/UCH37; inhibition, % (no concentration beside the values); actives 0.33% (n = 330,000); AID 588478, 2011;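 active = mean inhibition over replicate wells above about 20%, limit read from the data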
Target sequence (Q9Y5K5 whole entry, looked up): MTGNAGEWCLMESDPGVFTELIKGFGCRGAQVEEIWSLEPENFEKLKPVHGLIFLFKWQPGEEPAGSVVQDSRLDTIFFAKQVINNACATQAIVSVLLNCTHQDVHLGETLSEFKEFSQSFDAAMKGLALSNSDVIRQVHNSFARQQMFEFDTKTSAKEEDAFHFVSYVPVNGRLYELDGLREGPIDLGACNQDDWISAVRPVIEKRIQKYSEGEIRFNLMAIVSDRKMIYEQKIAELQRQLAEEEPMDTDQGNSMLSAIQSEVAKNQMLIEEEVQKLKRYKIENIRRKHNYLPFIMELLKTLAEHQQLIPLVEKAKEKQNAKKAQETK
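Schedule: 30 min plus 25 min, room temperature / Material: human UCH37 within purified proteasomes / Technique: AMC fluorescence intensity at 355/460 nm / Buffer or medium: pH 7.4 Tris-HCl (50 mM) with ovalbumin, ATP-MgCl2, DTT / Controls: wells without proteasome as full block, compound-free enzyme plus substrate as uninhibited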
UPR CHOP act: activators of apoptotic CHOP UPR arm, primary screen, cell-based, CHO-CHOP luciferase reporter, luminescence, uHTS. actives 0.34% (n = 330,000). AID 449763, 2010. activation, % at 10 µM. UPR activation; percent of tunicamycin response over DMSO baseline;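 active = at 10 µM dose, activation of 40% or more, normalized to positive control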
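Material: CHO-CHOP cells, stable luciferase reporter of PERK-eIF2a-CHOP signalling; quantity: 500 reporter cells seeded per well; buffer or medium: F12 medium containing 10% fetal bovine serum; compound: one dose, 10 µM in 0.5% DMSO; incubation: 6 h compound treatment, 37 °C; measured by: Steady-Glo luciferase luminescence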
UPR XBP1 act: activators of adaptive XBP1 UPR arm, primary screen, cell-based, CHO-XBP1 luciferase reporter, luminescence, uHTS. IRE1-XBP1 UPR activation; percent of tunicamycin response, DMSO as zero. activation, % at 20 µM. actives 0.33% (n = 330,000). AID 463104, 2010;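 active = versus positive control, 20 µM dose yields 30% or more activation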
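assay system = CHO-XBP1 luciferase reporter cells | amount = 1000 cells/well | buffer or medium = F12 plus 10% FBS | compound dosing = single point, 20 µM final compound, 1% DMSO | incubation = 16-18 h cell attachment at 37 °C, then 6 h compound exposure | detection = Steady-Glo luminescence read | controls = tunicamycin 10 µg/mL and vehicle-only wells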
CHOP inh: inhibitors of CHOP promoter induction, primary screen, cell-based, unfolded protein response, luciferase reporter | inhibition, % at 10 µM | CHO-K1 CHOP-promoter luciferase, tunicamycin-induced, 15-18 h | actives 3.8% (n = 220,000) | AID 2732, 2010;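 active = compounds that reduced the stress-induced luciferase reporter signal by more than about 70% of percent inhibition, limit read from the data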
A number is an active result; - = inactive; . = not tested or not shown; ! = a repeat was not active.

SMILES	CTSL1 counter	UCH37 inh	UPR CHOP act	UPR XBP1 act	CHOP inh
O=C(NN1C(=O)/C(=C/c2ccc(O)cc2)SC1=S)c1cccc(O)c1	19.8	-	-	-	.
C/C(C=NNC(=O)c1cc(C(C)C)[nH]n1)=C\c1ccccc1	.	-	.	.	.
COc1ccc(C=NNC(=O)c2cccs2)c2ccccc12	.	-	.	.	.
Cc1sc(NC(=O)CN2CCOCC2)nc1-c1ccc2c(c1)CCN2S(=O)(=O)c1ccccc1	-	-	-	-	72
CCc1ccc(S(=O)(=O)N=C2C=CC(=O)c3ccccc32)cc1	.	-	.	.	.
CCSC1=N/C(=C\c2ccc3c(c2)OCO3)C(=O)S1	-	-	-	-	74
Cc1ccc(Sc2nc3c(c(=O)[nH]c(=O)n3C)n2CCc2ccccc2)cc1	-	-	-	-	95
O=C(CSCc1cccc(Br)c1)NN=Cc1ccc2c(c1)OCO2	.	-	.	.	.
Oc1ccccc1CN1CCC(C(O)(c2ccccc2)c2ccccc2)CC1	-	-	-	-	-
O=C(NCCN1CCN(c2ccccc2F)CC1)c1cccn2c(=O)c3ccccc3nc12	-	-	-	-	76
O=C(NCC1(c2ccccc2)CCCC1)c1ccc(Br)o1	-	-	-	-	-
CCCc1cc(NC(=O)COC(=O)c2ccc(O)cc2O)n(-c2ccccc2)n1	.	-	-	-	.
Cc1ccc(Cn2nc(C)c(NC(=O)c3cc(C)no3)c2C)cc1	-	-	-	-	-
Cc1ccc(S(=O)(=O)NC(C)C(c2cccs2)N2CCN(c3ccccc3)CC2)cc1 (stereo not drawn)	-	-	-	-	78
Cc1ccc(NC(=O)Nc2ccc(F)cc2)cc1Cl	-	-	-	-	-
CN1CCN(C(=O)c2cnn3c(C(F)(F)F)cc(-c4cccs4)nc23)CC1	-	-	-	-	-
CCOC(=O)c1c(CN2CCCCC2)n(C)c2cc(Br)c(OC)cc12	-	-	-	-	-
O=C(Cn1nc(-c2ccccc2)ccc1=O)Nc1ccc(-n2cnnn2)cc1	-	-	-	-	-
CC1(C)N=C(SCC(=O)Nc2ccc(Cl)cc2)C(c2ccccc2)=N1	-	-	-	-	78
Cc1ccc(Nc2nnc(SCC(=O)Nc3ncc(C(F)(F)F)cc3Cl)s2)cc1	-	-	-	-	74
COc1cccc(C(=O)NCCC2=CCCCC2)c1	-	24.6	-	-	-
Cc1nn(C)c(Cl)c1CN1CCC(CO)(CCOc2ccccc2)CC1	-	-	-	-	-
CCOC(=O)c1c(C)c(-c2ccccc2)n(CC(=O)NCCC(C)C)c1C	89	-	-	-	-
Cc1cnc(NC(=O)c2ccc(-c3ccc([N+](=O)[O-])cc3)o2)s1	.	-	-	-	.
CCc1ccccc1N/C(=N/S(=O)(=O)c1ccccc1)C(F)(F)F	.	-	.	.	.
SMILES	CTSL1 counter	UCH37 inh	UPR CHOP act	UPR XBP1 act	CHOP inh
Cc1ccc(S(=O)(=O)NN=Cc2cc([N+](=O)[O-])ccc2Cl)cc1	.	-	.	.	.
COCCNC(=O)CN1C(=O)COc2ccc(Cl)cc21	18	-	-	-	-
COc1cccc(C(=O)NN=C2SCC(=O)N2CCc2ccc(OC)c(OC)c2)c1	.	-	.	.	.
CC(C)c1ccccc1OCC(=O)NC1CCCc2ccccc21 (stereo not drawn)	-	-	-	-	75
COc1cc(/C=C2/CCC/C(=C\c3cc(O)c(OC)c(Cl)c3)C2=O)cc(Cl)c1O	-	-	-	-	80
COc1ccc(/C=C/C(=O)Nc2sc3c(c2C(=O)NCc2cccnc2)CCCC3)cc1	-	-	-	-	81
CC(C)(C)C=NNC(=O)C1CC1	.	-	.	.	.
Cc1cc2ncn(C(=O)c3c(-c4c(Cl)cccc4Cl)noc3C)c2cc1C	-	-	-	-	74.2
C=CCn1c(SCC(=O)Nc2sccc2C(N)=O)nc2ccc(Cl)cc2c1=O	-	-	-	-	78
Cc1ccc(NC(=O)CSc2nnnn2-c2ccc3c(c2)OCO3)cc1C	-	-	-	-	92
Cc1c(C)c2c(C)nn(-c3ccccc3)c2[nH]c1=O	-	-	-	-	-
O=C1NC(=Nc2ccc(O)cc2)S/C1=C/c1ccco1	-	-	-	-	-
CC(/C=C1\SC(=O)N(CC(=O)Nc2cccc(O)c2)C1=O)=C\c1ccccc1	-	-	-	-	95
Cc1ccc(Cn2ccc(NC(=O)c3cc(CC(C)C)on3)n2)cc1	-	-	-	-	76
CC(=O)Nc1ccc(C=NN2C(C)CCCC2C)cc1 (stereo not drawn)	.	-	.	.	.
COc1ccc(-c2nc(C(N)=O)c3[nH]c(=O)n(-c4cccc(Cl)c4)c3n2)cc1OC	.	-	.	.	95
Cc1cc(NC(c2ccc(Cl)cc2)c2ccc3cccnc3c2O)no1 (stereo not drawn)	-	-	-	-	80.4
COc1ccc(NS(=O)(=O)c2cc(NC(=NS(=O)(=O)c3ccccc3)c3ccc(F)cc3)ccc2Cl)cc1	.	-	.	.	.
O=C(Nc1ccsc1C(=O)NC1CCCCC1)c1ccc(F)cc1	-	-	-	-	70
Cc1ccc(/C=C/C(=O)NCc2cccs2)o1	37	-	-	-	-
O=C(COC(=O)c1ccccc1)c1ccc(S(=O)(=O)N2CCCCC2)cc1	.	-	-	-	.
CC(=O)n1cc(/C=N/NC(N)=S)c2ccccc21	95	.	-	-	-
Oc1c(Br)cc2oc3c(c2c1CNCc1ccccc1)CCCC3	-	-	-	-	-
CS(=O)(=O)N(CC(=O)NC1CCCCC1)Cc1ccc(F)cc1	-	-	-	-	-
C=C(C(=O)Oc1ccccc1C(C)(C)C)c1ccccc1	.	.	193	-	.
SMILES	CTSL1 counter	UCH37 inh	UPR CHOP act	UPR XBP1 act	CHOP inh
CCOC(=O)/C=C/C(=O)Nc1ccc(S(=O)(=O)Nc2c(C)cc(C)cc2C)cc1	-	-	-	-	-
CC(=O)NC(c1ccc(Cl)cc1)c1ccc2cccnc2c1O (stereo not drawn)	.	-	.	.	.
COc1ccc2nc(SCC(=O)Nc3ccc4c(c3)OCCO4)[nH]c2c1	-	-	-	-	76
CCOc1ccccc1NC(=O)CN(c1cc(C)cc(C)c1)S(=O)(=O)c1c(C)noc1C	-	-	-	-	72.2
O=[N+]([O-])c1ccc(N2CCCCC2)s1	-	20	-	-	-
c1ccc(Nc2cccc(Nc3ccccc3)c2)cc1	-	-	-	-	74.0
O=C(NCCCO)/C(=C/c1ccc(-c2cccc([N+](=O)[O-])c2)o1)NC(=O)c1ccccc1	-	22	-	-	-
CCOc1ccc(C=NNC(=O)c2ccc(F)cc2)cc1CN1CC2CC(C1)c1cccc(=O)n1C2 (stereo not drawn)	.	-	.	.	.
NC(N)=NN=Cc1ccc(Cl)cc1Cl	.	-	.	.	.
